Laboratory results: ChEMBL document CHEMBL1132620, “Piperazine imidazo[1,5-a]quinoxaline ureas as high-affinity GABAA ligands of dual functionality” (J Med Chem, 1999)
The source made the active and inactive calls. No cut-off for these calls is given here.

What was measured:
[1] = Total plasma clearance after iv dose of 5.10 mg/kg in rats; type: ADME, organism-based; design: dose 5.1 mg/kg, route intravenous; conditions: rat, 5.1 mg/kg, read-out: Clp (converted)
[2] = Area under curve was determined for the compound after iv dose of 5.10 mg/kg in rats; type: ADME, organism-based; design: dose 5.1 mg/kg, route intravenous; conditions: rat, in vivo, 5.1 mg/kg
[3] = Area under curve was determined for the compound after po dose of 5.22 mg/kg in rats; type: ADME, organism-based; design: dose 5.22 mg/kg, route oral; conditions: rat, in vivo
[4] = Maximum serum concentration after po dose of 5.22 mg/kg in rats; type: ADME, organism-based; design: dose 5.22 mg/kg, route oral; conditions: rat
[5] = Oral bioavailability in rats at a dose of 5.22 mg/kg; type: ADME, organism-based; conditions: rat, in vivo
[6] = Time at which Cmax was reached was determined after po dose of 5.22 mg/kg of compound in rats; type: ADME, organism-based; design: dose 5.22 mg/kg, route oral; conditions: rat, in vivo
How it was run: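 Male Sprague–Dawley rats dosed orally with compound in a solution formulation, n = 3–4 per compound; serum drug concentrations measured over time, lower limit of quantitation 50 ng/mL. Tmax reported as the range of observed values across animals.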

[7] = Half-life after po dose of 5.22 mg/kg in rats; type: ADME, organism-based; design: dose 5.22 mg/kg, route oral; conditions: rat, in vivo
[8] = target: T1, GABA-A receptor; anion channel (Rattus norvegicus) (UniProt O09028+P15431+P18506+P18508+P19969+P20236+P23574+P23576+P28471+P28473+P30191+P62813+P63079+P63138+Q91ZM7+Q9ES14); assay: (§1) Displacement of [3H]flunitrazepam from GABA-A benzodiazepine receptor of rat cortical membranes; type: cell membranes; design: concentration or dose not given beside the values; conditions: Membrane, concentration not given here
How it was run: (§2)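 Rat membranes incubated 60 min at 4 °C with [3H]flunitrazepam, 50 µg membrane protein and graded test drug in 200 µL containing NaCl, 10 mM Hepes/Tris pH 7.4 and 1 mM MgCl2; bound ligand separated by rapid filtration on GF/B; mean affinity, SE ≤10% of mean.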

[9] = target: GABA-A receptor; anion channel; assay: as §1; type: cell membranes, Membrane; how it was run: as §2
[10] = target: T1, GABA-A receptor; anion channel (Rattus norvegicus); assay: Shift in [35S]TBPS binding to GABA-A Benzodiazepine receptor of rat brain membrane
[11] = target: T2, GABA-A receptor; alpha-1/beta-2/gamma-2 (Homo sapiens) (UniProt P14867+P47870+P18507); assay: (§3) In vitro GABA-mediated chloride current in A293 cells expressing GABA-A benzodiazepine receptor alpha-1-beta-2-gamma-2 subunits at 5 uM; type: functional, cell-based; conditions: HEK293
[12] = target: GABA A receptor alpha-3/beta-2/gamma-2 (Homo sapiens) (UniProt P47870+P18507+P34903); assay: In vitro GABA-mediated chloride current in A293 cells expressing GABA-A benzodiazepine receptor alpha-3-beta-2-gamma-2 subunits at 5 uM; type: functional, cell-based; conditions: HEK293
Mus musculus [13] = species on record: Mus musculus; assay: Ability to antagonize the muscle relaxation effect in mice caused by a benzodiazepine full agonist, triazolam.; type: functional
How it was run: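 Muscle relaxation induced by triazolam; test compound and triazolam given separately, traction scored 30 min after dosing; ED50 for blocking the relaxant effect.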

Mus musculus [14] = assay: In vivo efficacy is evaluated by percent control of cerebellar GMP levels in (drug+stress) treated mice/mice under stress; type: functional; design: concentration or dose not given beside the values
How it was run: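 Male CF-1 mice given drug orally in vehicle 122 before electric footshock stress, controls given vehicle (1 mL/100 g); killed 30 min after treatment; cerebellum homogenized in 1% perchloric acid, iced 30 min, boiled 5 min, spun 17000g 20 min; supernatant cGMP by radioimmunoassay, expressed as % of stress control.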

Mus musculus [15] = assay: In vivo acute electroshock physical dependence activity in mice; Active; type: functional, organism-based
Rattus norvegicus [16] = assay: In vivo efficacy evaluated for ability to antagonize metrazole induced clonic convulsions in rat after ip injection; type: functional
Rattus norvegicus [17] = assay: Geller-cook activity was determined using wilcoxon signed rank test on non punished schedule at dose 1 mg/kg in rats; type: functional
How it was run: (§4)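 Geller–Cook conflict schedule with punished and nonpunished response rates recorded per treatment; 6 animals per dose, controls 12–17; each dose compared to its own control by Wilcoxon signed rank test, p < 0.05.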

Rattus norvegicus [18] = assay: Geller-cook activity was determined using wilcoxon signed rank test on non punished schedule at dose 3 mg/kg in rats; type: functional; how it was run: as §4
Rattus norvegicus [19] = assay: Geller-cook activity was determined using wilcoxon signed rank test on punished schedule at dose 1 mg/kg in rats; type: functional; how it was run: as §4
Rattus norvegicus [20] = assay: Geller-cook activity was determined using wilcoxon signed rank test on punished schedule at dose 3 mg/kg in rats; type: functional; how it was run: as §4
Rattus norvegicus [21] = assay: Mean number of shocks produced by CDPZ in rats at a dose of 12 mg/kg was determined by vogel's punished licking assay; type: functional
How it was run: (§5)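 Vogel punished licking test in rats; number of shocks accepted recorded per dose group (n 6–10); each dose compared with the 0 mg/kg group of the same experiment by Wilcoxon rank sum test.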

Rattus norvegicus [22] = assay: Mean number of shocks produced by the compound in rats at a dose of 0 mg/kg was determined by vogel's punished licking assay; type: functional; how it was run: as §5
Rattus norvegicus [23] = assay: Mean number of shocks produced by the compound in rats at a dose of 0.3 mg/kg was determined by vogel's punished licking assay; type: functional; how it was run: as §5
Rattus norvegicus [24] = assay: Mean number of shocks produced by the compound in rats at a dose of 1 mg/kg was determined by vogel's punished licking assay; type: functional; how it was run: as §5
Rattus norvegicus [25] = assay: Mean number of shocks produced by the compound in rats at a dose of 10 mg/kg was determined by vogel's punished licking assay; type: functional; how it was run: as §5
Rattus norvegicus [26] = assay: Mean number of shocks produced by the compound in rats at a dose of 3 mg/kg was determined by vogel's punished licking assay; type: functional; how it was run: as §5
[27] = target: T2, GABA-A receptor; alpha-1/beta-2/gamma-2 (Homo sapiens); assay: as §3; type: functional, cell-based; conditions: HEK293; remark: listed apart in the source
[28] = Half-life after iv dose of 5.10 mg/kg in rats; type: ADME, organism-based; design: dose 5.1 mg/kg, route intravenous; conditions: rat, in vivo, 5.1 mg/kg

CCCC(=O)O.C[C@@H]1CN(C(=O)N2Cc3c(C(=O)OC(C)(C)C)ncn3-c3ccc(Cl)cc32)C[C@H](C)N1
clearance [1]: 25.2 mL/min/kg | AUC [2]: 3540 ng·h/mL | AUC [3]: 3570 ng·h/mL | Cmax [4]: 1170 ng/mL | bioavailability [5]: 101% | Tmax [6]: 0.5 h | half-life [7]: 1.8 h | inhibition [8]: 71% | Ki [9]: 3.27 nM | Shift [10]: 0.48 | Change in Cl- current [11]: 0.3 | Change in Cl- current [12]: 0.54 | ED50 (Mus musculus [13]): > 30 mg/kg | Control (Mus musculus [14]): 64% | Acute electroshock activity (Mus musculus [15]): Active | ED50 (Rattus norvegicus [16]): 3.7 mg/kg | Gellar cook activity (Rattus norvegicus [17]): 47 | Gellar cook activity (Rattus norvegicus [18]): 43 | Gellar cook activity (Rattus norvegicus [19]): 46 | Gellar cook activity (Rattus norvegicus [20]): 27 | Mean no. of shocks (Rattus norvegicus [21]): 19 | Mean no. of shocks (Rattus norvegicus [22]): 3.8 | Mean no. of shocks (Rattus norvegicus [23]): 5.3 | Mean no. of shocks (Rattus norvegicus [24]): 3.1 | Mean no. of shocks (Rattus norvegicus [25]): 12 | Mean no. of shocks (Rattus norvegicus [26]): 5.7 | Change in Cl- current [27]: 0.85 | half-life [28]: 1.2 h
